Screening results: PubChem BioAssay, Broad Institute
In the library only some 1.5% were active in any assay of this set; here they are far more common.
AF4-AF9 inh – inhibitors of AF4 peptide binding to AF9, primary screen, biochemical, AlphaScreen, biotin-AF4 peptide, FLAG-AF9, single point; inhibition, % at 10 µM; 350,000 tested, 0.47% active; Protein AF-9 (Homo sapiens), P42568;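 active = every replicate reaching a set inhibition limit, whatever the replicate mean, cut at about 25% in these data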;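 note: 0% = plate neutral control median and 100% = total signal loss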
S100A4 inh HTS – inhibitors of S100A4-myosin IIA peptide binding, primary screen, biochemical, fluorescence polarization, TAMRA-MyoIIA peptide. inhibition, % at 10.7 µM. 360,000 tested, 0.14% active;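 active = mean inhibition of at least 70% across replicates, with every replicate also reaching that level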
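Material: S100A4 monomer protein / Buffer or medium: 50 mM HEPES pH 7.2, 10 mM CaCl2, 100 mM KCl / Times: 5 min incubation before reading / Benchmarks: neutral control DMSO, positive control TFP / Reagent: labelled myosin peptide probe, 5 nM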
RAD54 inh – inhibitors of human RAD54 branch migration, primary screen, biochemical, fluorescence, single point | DNA repair and recombination protein RAD54-like (Homo sapiens), Q92698 | RAD54 Holliday junction branch migration, FAM/BHQ fluorescence | inhibition, % at 10.4 µM | 360,000 tested, 0.14% active | AID 602329, 2012;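 active = mean normalized replicate activity at least 40 and at least half of replicates scoring 40 or more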;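 note: 0% = median of neutral control wells and 100% = median of positive control wells; inhibitors cause a drop in the FAM fluorescence signal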
dFosB act-1 – activators of delta FosB homodimer, primary screen, biochemical, fluorescence polarization, TAMRA-CDK5 oligo, single point; AID 493131, 2011; activation, % at 25 µM; purified delta FosB; percent of positive-control signal above neutral wells; 340,000 tested, 0.99% active;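 active = mean activation above about 17%, with every replicate also reaching it, limit read from the data, passing the limit was not always enough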
RAD52 anneal inh – RAD52 DNA annealing inhibitors, primary screen, biochemical, FRET, single point, set 2 | DNA repair protein RAD52 homolog (Homo sapiens), P43351 | inhibition, % at 18.7 µM | 360,000 tested, 0.46% active | AID 651710, 2012 | recombinant RAD52 DNA annealing, FRET fluorescence;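 active = every replicate showing at least 50% inhibition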
dFosB act-2 – activators of mouse delta FosB DNA binding, confirmation, biochemical, fluorescence polarization, TAMRA-CDK5 oligo, cherry-picked samples; shares compounds with dFosB act-1; purified delta FosB; normalised: neutral wells 0, positive control 100; AID 588690, 2011; 2,400 tested, under 10 active; activation, % at 24.9 µM;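 active = highest replicate activation at or above 34% and every replicate reaching that threshold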;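 note: higher polarization means more probe DNA bound by delta FosB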
* marks the source's active call; other numbers are inactive results.

Cc1cc2cc(CNC(=O)Cc3ccc([N+](=O)[O-])cc3)ccc2n1C was read as AF4-AF9 inh 0, S100A4 inh HTS 21, dFosB act-1 -8 and RAD52 anneal inh -29.
For CN(C)C(=O)C[C@H]1CC[C@H](NC(=O)NC2CCCCC2)[C@@H](CO)O1 the results were AF4-AF9 inh 2, S100A4 inh HTS 5, RAD54 inh 11 and RAD52 anneal inh -5.
`O=c1[nH]c2cc3c(cc2cc1C(c1nnnn1C1CCCC1)N1CCCc2ccccc21)OCCO3` (stereo unspecified) gave RAD54 inh 5 and dFosB act-1 -5.
`COc1ccc(/C=C/C(=O)Nc2c(C)nn(C)c2C)cc1COc1ccc(Cl)cc1Br` gave RAD54 inh -6, dFosB act-1 131* and dFosB act-2 -7.
`COc1ccccc1CNC(=O)CSc1nc(N)c(C#N)c(-c2cccs2)c1C#N` gave RAD54 inh -6, dFosB act-1 75* and dFosB act-2 -4.
`Cc1cccc(-n2ncc3c(=O)[nH]c(SCC(=O)N4CC(=O)Nc5ccccc54)nc32)c1` gave AF4-AF9 inh -2, S100A4 inh HTS 2, RAD54 inh 0, dFosB act-1 47*, RAD52 anneal inh -14 and dFosB act-2 4.
`C[C@H](O)C#Cc1cnc2c(c1)C(=O)N([C@@H](C)CO)C[C@H](C)[C@@H](CN(C)Cc1cccc(F)c1)O2` gave AF4-AF9 inh -1, S100A4 inh HTS -3, RAD54 inh 5 and RAD52 anneal inh 0.
For CCN1CCN(c2cc(C)c3cc(NC(=O)CCC(=O)Nc4ccc(OC)cc4OC)ccc3n2)CC1 the results were AF4-AF9 inh 4, S100A4 inh HTS 13, RAD54 inh -4, dFosB act-1 3 and RAD52 anneal inh -2.
`O=C(CCc1nc2ccccc2c(=O)[nH]1)NNC(=O)COc1ccccc1Cl` gave AF4-AF9 inh -1, S100A4 inh HTS -1, RAD54 inh -6, dFosB act-1 56*, RAD52 anneal inh -1 and dFosB act-2 1.
Screening COc1ccc(C2c3ccc4ccccc4c3Oc3ncn(CCO)c(=N)c32)cc1 (stereo unspecified) returned S100A4 inh HTS -1, RAD54 inh -1, dFosB act-1 -16 and RAD52 anneal inh -10.
Nc1nonc1-n1nnc(C(=O)N/N=C/c2cccc(Cl)c2)c1-c1ccc2c(c1)OCO2 was read as AF4-AF9 inh -2, S100A4 inh HTS -1, RAD54 inh -9, dFosB act-1 72*, RAD52 anneal inh 5 and dFosB act-2 1.
Cc1ccc(C(=O)N/N=C\c2cc3c(cc2Br)OCO3)cn1 was read as AF4-AF9 inh -7, S100A4 inh HTS 15, RAD54 inh 4, dFosB act-1 7 and RAD52 anneal inh -5.
For OC(CNC1CCCCCC1)COc1cccc2ccccc12 (stereo unspecified) the results were AF4-AF9 inh 4, S100A4 inh HTS 0, RAD54 inh 17, dFosB act-1 -5 and RAD52 anneal inh -14.
For Cc1csc2ncnc(NNC(=O)c3ccc(Cl)cc3)c12 the results were AF4-AF9 inh 1, S100A4 inh HTS -4, dFosB act-1 28*, RAD52 anneal inh -8 and dFosB act-2 2.
For O=C(CC1S/C(=N/N=C/c2c[nH]c3ccc(OCc4ccccc4)cc23)NC1=O)Nc1ccccc1 (stereo unspecified) the results were dFosB act-1 32* and dFosB act-2 4.
O=C(C[C@H]1C=C[C@H](NC(=O)C2CCC2)[C@@H](CO)O1)NC1CCCCC1 was read as AF4-AF9 inh -16, S100A4 inh HTS -1, RAD54 inh -5 and RAD52 anneal inh -2.
